In ChEMBL document CHEMBL1138829, “Conformationally constrained analogues of diacylglycerol. 21. A solid-phase method of synthesis of diacylglycerol lactones as a prelude to a combinatorial approach for the synthesis of protein kinase C isozyme-specific ligands” (J Med Chem, 2004):

Tests used:
[1] = molecular target: T1, Protein kinase C alpha type (Homo sapiens, UniProt P17252); test: (§1) Displacement of [20-3H]phorbol-12,13-dibutyrate (PDBu) from a recombinant protein kinase C alpha with phosphatidylserine
In short: (§2)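 Competition binding against [20-3H]PDBu using intact recombinant single isozyme PKC-alpha in presence of phosphatidylserine; tested as crude resin-cleaved and purified samples. ID50 obtained by least-squares fit of theoretical sigmoidal competition curve; Ki calculated from ID50 via standard relationship.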

[2] = Partition coefficient (logP); format: physicochemical; conditions: octanol/water
[3] = molecular target: T1, Protein kinase C alpha type; test: as §1; in short: as §2; remark: listed apart in the source
[4] = molecular target: T1, Protein kinase C alpha type; test: as §1; in short: as §2; remark: listed apart in the source

Row | Compound | Ki [1] | logP [2] | Ki [3] | Ki [4]
1 | CCCCCCCCC/C=C1/CC(CO)(COC(=O)c2ccc(-c3ccccc3)cc2)OC1=O (configuration not stated) | 19.1 nM | 6.61 | 52.4 nM | –
2 | CCCCCCCC/C=C1/CC(CO)(COC(=O)Cc2ccccc2)OC1=O (configuration not stated) | 43.3 nM | 4.61 | – | 145 nM
3 | CCCCCCCCC/C=C1/CC(CO)(COC(=O)c2ccccc2)OC1=O (configuration not stated) | 20.3 nM | 4.85 | 37 nM | –
4 | CCCCCCCC/C=C1/CC(CO)(COC(=O)c2ccccc2)OC1=O (configuration not stated) | 25.7 nM | 4.36 | – | 45.6 nM
5 | CCCCCCCC/C=C1/CC(CO)(COC(=O)c2ccc(-c3ccccc3)cc2)OC1=O (configuration not stated) | 28 nM | 6.12 | – | 41.8 nM
6 | O=C1OC(CO)(COC(=O)c2ccccc2)C/C1=C/c1ccc(-c2ccccc2)cc1 (configuration not stated) | 14.1 nM | 3.9 | – | 41 nM
7 | O=C(Cc1ccccc1)OCC1(CO)C/C(=C/c2ccc(-c3ccccc3)cc2)C(=O)O1 (configuration not stated) | 48 nM | 4.15 | – | 152 nM
8 | CCCCCCCCC/C=C1/CC(CO)(COC(=O)Cc2ccccc2)OC1=O (configuration not stated) | 43.8 nM | 5.1 | 92.5 nM | –
9 | O=C1OC(CO)(COC(=O)c2ccc(-c3ccccc3)cc2)C/C1=C/c1ccc(-c2ccccc2)cc1 (configuration not stated) | 22.7 nM | 5.66 | – | 83.9 nM
